Assays:
[1] = Apparent elimination half life of compound was determined in monkey at 5 mg/kg intravenously admn.; type: ADME, organism-based; design: dose 5 mg/kg, route intravenous; conditions: simiiformes, in vivo, iv
How it was run: (§1)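 Single-dose PK in Sprague–Dawley rats, New Zealand rabbits, Beagle dogs and cynomolgus monkeys. Dosing was 25 mg/kg oral or 5 mg/kg iv. Plasma concentration–time profiles gave the apparent elimination half-life (T1/2) and the area under the concentration–time curve (AUC). Parameters are reported as means.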

[2] = In vivo inhibition of Matrix metalloprotease enzyme by Sponge-wrapped cartilage assay, compared to activity of RS-130830 (20+/-2) at 5 mg/kg. po. bid; type: functional
[3] = Area under concentration-time curve of compound was determined in dog at 5 mg/kg intravenously admn.; type: ADME, organism-based, Canis lupus familiaris; design: dose 5 mg/kg, route intravenous; conditions: in vivo, iv, read-out: AUC 0; how it was run: as §1
[4] = Oral bioavailability of compound was determined in rat at 25 mg/kg orally; type: ADME, organism-based; conditions: in vivo, read-out: Bioavailabiility
[5] = Maximum plasma concentration of compound was determined in monkey at 25 mg/kg orally; type: ADME, organism-based; design: dose 25 mg/kg, route oral; conditions: simiiformes, po
How it was run: (§2)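 Single oral dose of 25 mg/kg in Sprague–Dawley rats, New Zealand rabbits, Beagle dogs and Cynomolgus monkeys. Mean plasma pharmacokinetics; Cmax is the maximum plasma concentration and Tmax is the time of peak concentration.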

[6] = Volume of distribution at steady state of compound was determined in monkey at 5 mg/kg intravenously admn.; type: ADME, organism-based; design: dose 5 mg/kg, route intravenous; conditions: simiiformes, in vivo, iv, read-out: Vdss
How it was run: (§3)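 Single iv dose of 5 mg/kg in Sprague–Dawley rats, New Zealand rabbits, Beagle dogs and Cynomolgus monkeys. Mean plasma pharmacokinetics: C0 is the concentration at T=0, Vdss the volume of distribution at steady state, and CLT the total clearance.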

[7] = Total clearance of compound was determined in dog at 5 mg/kg intravenously admn.; type: ADME, organism-based, Canis lupus familiaris; design: dose 5 mg/kg, route intravenous; conditions: in vivo, iv, read-out: CLT; how it was run: as §3
[8] = Time of peak concentration of compound was determined in rabbit at 25 mg/kg orally; type: ADME, organism-based, Oryctolagus cuniculus; design: dose 25 mg/kg, route oral; conditions: in vivo, po; how it was run: as §2
[9] = Peak concentration of compound at Time = 0 was determined in monkey at 5 mg/kg intravenously admn.; type: ADME, organism-based; design: dose 5 mg/kg, route intravenous; conditions: simiiformes, in vivo, iv; how it was run: as §3
[10] = Maximum plasma concentration of compound was determined in rabbit at 25 mg/kg orally; type: ADME, organism-based, Oryctolagus cuniculus; design: dose 25 mg/kg, route oral; conditions: po; how it was run: as §2
[11] = In vivo inhibition of Matrix metalloprotease enzyme by Sponge-wrapped cartilage assay, compared to activity of RS-130830 (inactive) at 5 mg/kg. po. qd; type: functional
[12] = Area under concentration-time curve of compound was determined in dog at 25 mg/kg orally; type: ADME, organism-based, Canis lupus familiaris; design: dose 25 mg/kg, route oral; conditions: in vivo, po; how it was run: as §1
[13] = Apparent elimination half life of compound was determined in rat at 5 mg/kg intravenously admn.; type: ADME, organism-based; design: dose 5 mg/kg, route intravenous; conditions: in vivo, iv; how it was run: as §1
[14] = Time of peak concentration of compound was determined in rat at 25 mg/kg orally; type: ADME, organism-based; design: dose 25 mg/kg, route oral; conditions: in vivo, po; how it was run: as §2
[15] = Total clearance of compound was determined in monkey at 5 mg/kg intravenously admn.; type: ADME, organism-based; design: dose 5 mg/kg, route intravenous; conditions: simiiformes, in vivo, iv, read-out: CLT; how it was run: as §3
[16] = target: 72 kDa type IV collagenase (Homo sapiens, UniProt P08253); test: Inhibition of Matrix metalloprotease-2
Sequence of 72 kDa type IV collagenase (P08253 whole entry): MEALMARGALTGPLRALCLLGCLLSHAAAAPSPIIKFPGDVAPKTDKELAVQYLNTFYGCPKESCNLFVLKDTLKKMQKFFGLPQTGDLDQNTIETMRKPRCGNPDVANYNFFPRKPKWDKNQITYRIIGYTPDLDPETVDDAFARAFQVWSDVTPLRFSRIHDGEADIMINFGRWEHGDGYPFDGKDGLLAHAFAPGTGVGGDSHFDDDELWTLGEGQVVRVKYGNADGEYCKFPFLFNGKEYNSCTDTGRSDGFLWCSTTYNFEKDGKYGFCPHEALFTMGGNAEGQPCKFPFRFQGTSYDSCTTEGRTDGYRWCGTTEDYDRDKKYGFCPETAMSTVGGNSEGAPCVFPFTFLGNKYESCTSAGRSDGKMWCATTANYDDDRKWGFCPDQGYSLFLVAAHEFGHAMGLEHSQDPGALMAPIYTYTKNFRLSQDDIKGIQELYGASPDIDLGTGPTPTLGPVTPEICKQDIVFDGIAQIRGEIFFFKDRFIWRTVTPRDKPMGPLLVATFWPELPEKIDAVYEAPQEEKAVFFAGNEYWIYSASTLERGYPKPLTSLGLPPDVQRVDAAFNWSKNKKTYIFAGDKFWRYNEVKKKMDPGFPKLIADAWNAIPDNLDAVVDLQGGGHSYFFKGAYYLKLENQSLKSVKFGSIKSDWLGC
How it was run: (§4)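 Each inhibitor concentration was tested in triplicate. IC50 came from a four-parameter logistic fit of data within a single experiment and is reported as the mean of the triplicate values.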

[17] = Area under concentration-time curve of compound was determined in rabbit at 25 mg/kg orally; type: ADME, organism-based, Oryctolagus cuniculus; design: dose 25 mg/kg, route oral; conditions: in vivo, po; how it was run: as §1
[18] = Apparent elimination half life of compound was determined in rabbit at 25 mg/kg orally; type: ADME, organism-based, Oryctolagus cuniculus; design: dose 25 mg/kg, route oral; conditions: in vivo, po; how it was run: as §1
[19] = target: Collagenase 3 (Homo sapiens, UniProt P45452)
[20] = target: Matrix metalloproteinase-9 (Homo sapiens, UniProt P14780); test: In vitro inhibitory activity against matrix metalloprotease-9.
Sequence of Matrix metalloproteinase-9 (P14780 whole entry): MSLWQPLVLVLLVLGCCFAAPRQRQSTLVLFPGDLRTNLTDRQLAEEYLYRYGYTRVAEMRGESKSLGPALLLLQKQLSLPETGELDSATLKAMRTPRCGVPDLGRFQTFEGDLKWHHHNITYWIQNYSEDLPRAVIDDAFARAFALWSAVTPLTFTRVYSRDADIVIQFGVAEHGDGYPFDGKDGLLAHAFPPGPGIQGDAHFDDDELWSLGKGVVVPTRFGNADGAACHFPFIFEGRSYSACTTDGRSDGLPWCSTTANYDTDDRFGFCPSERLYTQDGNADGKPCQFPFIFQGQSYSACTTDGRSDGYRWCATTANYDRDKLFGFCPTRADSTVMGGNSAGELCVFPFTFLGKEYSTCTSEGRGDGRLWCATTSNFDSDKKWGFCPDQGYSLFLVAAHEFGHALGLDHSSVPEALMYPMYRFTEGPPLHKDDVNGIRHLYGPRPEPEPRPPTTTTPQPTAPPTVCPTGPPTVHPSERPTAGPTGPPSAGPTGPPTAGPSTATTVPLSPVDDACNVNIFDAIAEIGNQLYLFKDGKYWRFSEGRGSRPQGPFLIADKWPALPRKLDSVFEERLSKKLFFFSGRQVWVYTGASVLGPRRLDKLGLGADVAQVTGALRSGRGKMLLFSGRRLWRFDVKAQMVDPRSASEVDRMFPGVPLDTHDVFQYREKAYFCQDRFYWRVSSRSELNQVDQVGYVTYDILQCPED

[21] = In vivo inhibitory activity against Matrix metalloprotease enzyme by dialysis implant assay, value is relative to activity of CGS-27023 (48+/-3) at 25 mg/kg. po; type: functional
[22] = target: Stromelysin-1 (Homo sapiens, UniProt P08254); test: Inhibition of Matrix metalloprotease-3; how it was run: as §4
Sequence of Stromelysin-1 (P08254 whole entry): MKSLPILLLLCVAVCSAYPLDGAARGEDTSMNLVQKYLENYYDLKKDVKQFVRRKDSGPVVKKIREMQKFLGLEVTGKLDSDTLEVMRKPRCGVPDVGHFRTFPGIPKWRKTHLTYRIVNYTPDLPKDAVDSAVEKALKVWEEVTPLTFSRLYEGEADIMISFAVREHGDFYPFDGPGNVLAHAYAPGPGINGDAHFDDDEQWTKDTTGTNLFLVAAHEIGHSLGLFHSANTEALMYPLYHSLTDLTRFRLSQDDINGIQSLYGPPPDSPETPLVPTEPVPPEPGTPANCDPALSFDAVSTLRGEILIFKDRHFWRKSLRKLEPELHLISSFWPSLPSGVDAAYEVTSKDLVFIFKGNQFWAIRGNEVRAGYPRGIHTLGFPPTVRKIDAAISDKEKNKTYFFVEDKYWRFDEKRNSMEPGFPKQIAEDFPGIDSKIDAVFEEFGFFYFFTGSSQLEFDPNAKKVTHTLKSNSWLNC

[23] = system: Oryctolagus cuniculus; test: Effect of compound on cartilage in surgically induced osteoarthritis (OA) model in rabbit at 25 mg/kg, value are relative to activity of RS-130830 (7.9+/-1.5) at 25 mg/kg; type: ADME, organism-based, Cartilage tissue; conditions: in vivo
How it was run: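 Rabbits had anterior cruciate ligament transection plus meniscectomy in one knee, with sham surgery on the contralateral knee. From day 10 after surgery, groups of 12 were dosed once daily by oral gavage with vehicle, test compound or the RS-130830 reference for 4 weeks. Knee joints were then collected and scored for gross pathological changes by blinded investigators.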

[24] = target: T1, Matrilysin (Homo sapiens, UniProt P09237); test: Inhibition of Matrix metalloprotease-7; how it was run: as §4
T1 sequence (P09237 whole entry): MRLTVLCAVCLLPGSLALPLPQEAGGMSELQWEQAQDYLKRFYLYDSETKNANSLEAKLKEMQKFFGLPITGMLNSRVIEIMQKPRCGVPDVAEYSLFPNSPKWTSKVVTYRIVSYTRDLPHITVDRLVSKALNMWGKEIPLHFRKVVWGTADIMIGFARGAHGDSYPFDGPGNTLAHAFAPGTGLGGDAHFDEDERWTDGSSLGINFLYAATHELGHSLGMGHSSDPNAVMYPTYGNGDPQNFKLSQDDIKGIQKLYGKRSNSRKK

[25] = Area under concentration-time curve of compound was determined in rabbit at 5 mg/kg intravenously admn.; type: ADME, organism-based, Oryctolagus cuniculus; design: dose 5 mg/kg, route intravenous; conditions: in vivo, iv, read-out: AUC 0; how it was run: as §1
[26] = Volume of distribution at steady state of compound was determined in dog at 5 mg/kg intravenously admn.; type: ADME, organism-based, Canis lupus familiaris; design: dose 5 mg/kg, route intravenous; conditions: in vivo, iv, read-out: Vdss; how it was run: as §3

In the case of `O=C(NO)C1(S(=O)(=O)c2ccc(Oc3ccc(Cl)cc3)cc2)CCN(Cc2ccccc2)CC1`, the half-life [1] is reported as 20.7 h, the inhibition in vivo at 5 mg/kg [2] is reported as 53% and the AUC [3] is reported as 786 µg·h/mL. For the same compound, the bioavailability [4] was 55%, the Cmax [5] was 50.3 µg/mL and the Vd [6] was 0.2 L/kg. For the same compound, the clearance [7] was 0.1 mL/min/kg, the Tmax [8] was 10 h and the C0 [9] was 162 µg/mL. For the same compound, the Cmax [10] was 22.7 µg/mL, the inhibition in vivo at 5 mg/kg [11] was 24% and the AUC [12] was 1810 µg·h/mL. For the same compound, the half-life [13] was 4.4 h, the Tmax [14] was 1.5 h and the clearance [15] was 0.1 mL/min/kg. For the same compound, the IC50 [16] was 1 nM, the AUC [17] was 363 µg·h/mL and the half-life [18] was 7.14 h. For the same compound, the IC50 [19] was 1 nM, the IC50 [20] was 1 nM and the inhibition in vivo at 25 mg/kg [21] was 53%. For the same compound, the IC50 [22] was 55 nM, the “Average gross pathology scores+/- SE” value [23] was 6.8 and the IC50 [24] was 925 nM. It also gave an AUC [25] of 640 µg·h/mL and a Vd [26] of 0.1 L/kg.

Reference: ChEMBL document CHEMBL1145787, “Synthesis and structure-activity relationship of N-substituted 4-arylsulfonylpiperidine-4-hydroxamic acids as novel, orally active matrix metalloproteinase inhibitors for the treatment of osteoarthritis” (J Med Chem, 2003)
